In ChEMBL document CHEMBL4350962, “Expanding the Chemical Space of Withaferin A by Incorporating Silicon To Improve Its Clinical Potential on Human Ovarian Carcinoma Cells” (J Med Chem, 2019):
Calls of active or inactive are those of the source. The calls are words filed in the database; no cut-off is given here.

Legend:
[1] = Selectivity index, ratio of IC50 for human ARPE19 cells to IC50 for cisplatin-resistant human A2780/CP70 cells; type: toxicity; conditions: ARPE19 cells versus cisplatin-resistant A2780/CP70 cells, read-out: Ratio IC50
A2780 = assay: Antiproliferative activity against cisplatin-sensitive human A2780 cells measured after 96 hrs by MTT assay; type: functional, cell-based; conditions: for IC50: A2780, 96 h
Summary of the method: (§1)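 Cells kept in DMEM or RPMI 1640 with 10% FBS and 5% penicillin-streptomycin at 37 °C, 5% CO2, seeded at 1 x 10⁴ cells/mL and left 24 h to adhere. Compounds or vehicle added over a concentration range for 96 h, then MTT 4 h; formazan dissolved in DMSO, absorbance read at 540 nm relative to control. IC50 given as mean ± SD of three independent experiments in duplicate.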

ARPE-19 = assay: Cytotoxicity against human ARPE19 cells measured after 96 hrs by MTT assay; type: cell-based; conditions: ARPE-19, 96 h; summary of the method: as §1
[2] = (§2) Antiproliferative activity against cisplatin-resistant human A2780/CP70 cells measured after 96 hrs by MTT assay; type: functional; conditions: A2780/CP70, 96 h; summary of the method: as §1
[3] = Selectivity index, ratio of IC50 for human ARPE19 cells to IC50 for cisplatin-sensitive human A2780 cells; type: toxicity; conditions: ARPE19 cells versus cisplatin-sensitive A2780 cells, read-out: Ratio IC50
Homo sapiens = species on record: Homo sapiens; assay: as §2; type: functional; summary of the method: as §1

SMILES | IC50 (A2780) [nM] | selectivity ratio [1] | IC50 (ARPE-19) [nM] | IC50 [2] [nM] | selectivity ratio [3] | Activity (Homo sapiens) | Activity (A2780)
CC1=C(CO)C(=O)O[C@@H]([C@@H](C)[C@H]2CC[C@H]3[C@@H]4C[C@H]5O[C@]56[C@@H](O[Si](C)(C)C(C)C)C=CC(=O)[C@]6(C)[C@H]4CC[C@]23C)C1 | 34 | 13.5 | 310 | 23 | 9.1 |  | 
CC1=C(CO[Si](C)(c2ccccc2)c2ccccc2)C(=O)O[C@@H]([C@@H](C)[C@H]2CC[C@H]3[C@@H]4C[C@H]5O[C@]56[C@@H](O)C=CC(=O)[C@]6(C)[C@H]4CC[C@]23C)C1 | 22 | 2.5 | 70 | 28.3 | 3.2 |  | 
CCC[Si](CCC)(CCC)OCC1=C(C)C[C@H]([C@@H](C)[C@H]2CC[C@H]3[C@@H]4C[C@H]5O[C@]56C(=O)C=CC(=O)[C@]6(C)[C@H]4CC[C@]23C)OC1=O | 69 | 82.9 | 1740 | 21 | 25.2 |  | 
CC1=C(CO[Si](C)(C)C(C)C)C(=O)O[C@@H]([C@@H](C)[C@H]2CC[C@H]3[C@@H]4C[C@H]5O[C@]56[C@@H](O)C=CC(=O)[C@]6(C)[C@H]4CC[C@]23C)C1 | 34 | 186 | 6500 | 35 | 191 |  | 
CCCC[Si](CCCC)(CCCC)OCC1=C(C)C[C@H]([C@@H](C)[C@H]2CC[C@H]3[C@@H]4C[C@H]5O[C@]56[C@@H](O)C=CC(=O)[C@]6(C)[C@H]4CC[C@]23C)OC1=O | 27 | 11.8 | 260 | 22 | 9.6 |  | 
C=C[Si](C)(C)OCC1=C(C)C[C@H]([C@@H](C)[C@H]2CC[C@H]3[C@@H]4C[C@H]5O[C@]56[C@@H](O[Si](C)(C)C=C)C=CC(=O)[C@]6(C)[C@H]4CC[C@]23C)OC1=O | 33 | 3.4 | 92 | 27.5 | 2.8 |  | 
CC1=C(CO[Si](C)(C)c2ccccc2)C(=O)O[C@@H]([C@@H](C)[C@H]2CC[C@H]3[C@@H]4C[C@H]5O[C@]56[C@@H](O[Si](C)(C)c5ccccc5)C=CC(=O)[C@]6(C)[C@H]4CC[C@]23C)C1 | 2.9 | 10.7 | 309 | 29 | 107 |  | 
CC1=C(CO[Si](C)(c2ccccc2)c2ccccc2)C(=O)O[C@@H]([C@@H](C)[C@H]2CC[C@H]3[C@@H]4C[C@H]5O[C@]56C(O[Si](C)(c5ccccc5)c5ccccc5)C=CC(=O)[C@]6(C)[C@H]4CC[C@]23C)C1 (stereo partly specified) |  |  |  |  |  | inactive | 
CC1=C(CO)C(=O)O[C@@H]([C@@H](C)[C@H]2CC[C@H]3[C@@H]4C[C@H]5O[C@]56C(=O)C=CC(=O)[C@]6(C)[C@H]4CC[C@]23C)C1 | 7.3 | > 32 | 32 | < 1 | 4.3 |  | 
CC1=C(CO)C(=O)O[C@@H]([C@@H](C)[C@H]2CC[C@H]3[C@@H]4C[C@H]5O[C@]56[C@@H](O)C=CC(=O)[C@]6(C)[C@H]4CC[C@]23C)C1 [WITHAFERIN A] | 32.7 | 1.2 | 37 | 32 | 1.1 |  | 
CCCCCC[Si](CCCCCC)(CCCCCC)OCC1=C(C)C[C@H]([C@@H](C)[C@H]2CC[C@H]3[C@@H]4C[C@H]5O[C@]56C(=O)C=CC(=O)[C@]6(C)[C@H]4CC[C@]23C)OC1=O |  |  |  |  |  | inactive | inactive
CC1=C(CO[Si](C)(C)c2ccccc2)C(=O)O[C@@H]([C@@H](C)[C@H]2CC[C@H]3[C@@H]4C[C@H]5O[C@]56C(=O)C=CC(=O)[C@]6(C)[C@H]4CC[C@]23C)C1 | 59 |  | 2300 | > 100 | 39.1 |  | 
CCCCCC[Si](CCCCCC)(CCCCCC)OCC1=C(C)C[C@H]([C@@H](C)[C@H]2CC[C@H]3[C@@H]4C[C@H]5O[C@]56[C@@H](O)C=CC(=O)[C@]6(C)[C@H]4CC[C@]23C)OC1=O |  |  |  |  |  | inactive | inactive

The next lines start with results.

IC50 (A2780) [nM] | SMILES | selectivity ratio [1] | IC50 (ARPE-19) [nM] | IC50 [2] [nM] | selectivity ratio [3] | Activity (Homo sapiens) | Activity (A2780)
> 100 | CC[Si](CC)(CC)OCC1=C(C)C[C@H]([C@@H](C)[C@H]2CC[C@H]3[C@@H]4C[C@H]5O[C@]56[C@@H](O)C=CC(=O)[C@]6(C)[C@H]4CC[C@]23C)OC1=O | 2.3 | 30 | 12.8 |  |  | 
20 | CC1=C(CO[Si](C)(C)C(C)C)C(=O)O[C@@H]([C@@H](C)[C@H]2CC[C@H]3[C@@H]4C[C@H]5O[C@]56[C@@H](O)[C@@H](n5ccnc5)CC(=O)[C@]6(C)[C@H]4CC[C@]23C)C1 | 2.7 | 52 | 19 | 2.6 |  | 
30 | CC1=C(CO[Si](C(C)C)(C(C)C)C(C)C)C(=O)O[C@@H]([C@@H](C)[C@H]2CC[C@H]3[C@@H]4C[C@H]5O[C@]56[C@@H](O)C=CC(=O)[C@]6(C)[C@H]4CC[C@]23C)C1 | 1 | 62 | 62 | 2.1 |  | 
27 | C=C[Si](C)(C)OCC1=C(C)C[C@H]([C@@H](C)[C@H]2CC[C@H]3[C@@H]4C[C@H]5O[C@]56[C@@H](O)C=CC(=O)[C@]6(C)[C@H]4CC[C@]23C)OC1=O | 2.8 | 86 | 31 | 3.2 |  | 
35 | CC1=C(CO[Si](C)(c2ccccc2)c2ccccc2)C(=O)O[C@@H]([C@@H](C)[C@H]2CC[C@H]3[C@@H]4C[C@H]5O[C@]56C(=O)C=CC(=O)[C@]6(C)[C@H]4CC[C@]23C)C1 |  | 2050 | > 100 | 58.6 |  | 
41 | CC1=C(CO[Si](C)(C)C)C(=O)O[C@@H]([C@@H](C)[C@H]2CC[C@H]3[C@@H]4C[C@H]5O[C@]56C(=O)C=CC(=O)[C@]6(C)[C@H]4CC[C@]23C)C1 | 11.9 | 820 | 68.8 | 20 |  | 
43 | CC1=C(CO[Si](C)(C)C(C)C)C(=O)O[C@@H]([C@@H](C)[C@H]2CC[C@H]3[C@@H]4C[C@H]5O[C@]56C(=O)C=CC(=O)[C@]6(C)[C@H]4CC[C@]23C)C1 | 62.9 | 2140 | 34 | 49.8 |  | 
10 | CCCCCCCC[Si](C)(C)OCC1=C(C)C[C@H]([C@@H](C)[C@H]2CC[C@H]3[C@@H]4C[C@H]5O[C@]56[C@@H](O)C=CC(=O)[C@]6(C)[C@H]4CC[C@]23C)OC1=O | 1 | 32 | 33 | 3.2 |  | 
35 | CC1=C(CO[Si](C(C)C)(C(C)C)C(C)C)C(=O)O[C@@H]([C@@H](C)[C@H]2CC[C@H]3[C@@H]4C[C@H]5O[C@]56C(=O)C=CC(=O)[C@]6(C)[C@H]4CC[C@]23C)C1 | 1.1 | 37.5 | 35 | 1.1 |  | 
1.5 | CCCCCCCC[Si](C)(C)OCC1=C(C)C[C@H]([C@@H](C)[C@H]2CC[C@H]3[C@@H]4C[C@H]5O[C@]56[C@@H](O[Si](C)(C)CCCCCCCC)C=CC(=O)[C@]6(C)[C@H]4CC[C@]23C)OC1=O | 12.8 | 318 | 24.9 | 212 |  | 
46 | CC1=C(CO[Si](c2ccccc2)(c2ccccc2)C(C)(C)C)C(=O)O[C@@H]([C@@H](C)[C@H]2CC[C@H]3[C@@H]4C[C@H]5O[C@]56[C@@H](O)C=CC(=O)[C@]6(C)[C@H]4CC[C@]23C)C1 | 79.1 | 2300 | 29 | 49.9 |  | 
53 | CCCC[Si](CCCC)(CCCC)OCC1=C(C)C[C@H]([C@@H](C)[C@H]2CC[C@H]3[C@@H]4C[C@H]5O[C@]56C(=O)C=CC(=O)[C@]6(C)[C@H]4CC[C@]23C)OC1=O |  | 617 | > 100 | 11.6 |  | 
32 | CCC[Si](CCC)(CCC)OCC1=C(C)C[C@H]([C@@H](C)[C@H]2CC[C@H]3[C@@H]4C[C@H]5O[C@]56[C@@H](O)C=CC(=O)[C@]6(C)[C@H]4CC[C@]23C)OC1=O | 8.3 | 30 | 3.6 | 0.9 |  | 
35 | CC[Si](CC)(CC)OCC1=C(C)C[C@H]([C@@H](C)[C@H]2CC[C@H]3[C@@H]4C[C@H]5O[C@]56C(=O)C=CC(=O)[C@]6(C)[C@H]4CC[C@]23C)OC1=O | 93.5 | 1870 | 20 | 53.5 |  | 
